The source of these data is ChEMBL document CHEMBL3853340, “Dihydropyrimidinones and -thiones with improved activity against human polyomavirus family members” (Bioorg Med Chem Lett, 2016).

Where only a bound is given, the exact number is not on record here.

Series [1] can be described thus: Cytotoxicity against human MCF7 cells assessed as cell growth inhibition after 48 hrs by cell titer-glo assay. It counts as toxicity, cell-based. An outline of the steps: (§1)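 Growth of MCF7 breast cancer cells and RMS13 rhabdomyosarcoma cells measured in the presence of compound. Values are the means ± SD of 2 independent experiments, each run in triplicate.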
Series [2] can be described thus: Cytotoxicity against human RMS13 cells assessed as cell growth inhibition after 24 hrs by cell titer-glo assay. The class given is toxicity, cell-based. Put shortly:
as §1
For orientation: In ATP-based viability assays light output follows the ATP content of the culture.

A short description of series [3]: Cytotoxicity against JC polyomavirus MAD-4 infected grivet COS7 cells assessed as reduction in cell viability after 7 days by cell titer-glo assay. It counts as toxicity, cell-based. The following applies: chlorocebus aethiops, cos-7, 168 h. Put shortly: (§2)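 JC virus replication and viability measured in COS7 green monkey kidney cells. EC50 is the concentration giving 50% activity. CC50 is the concentration killing 50% of viable cells. Values come from two independent experiments.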

For another series, the system named is JC polyomavirus. The series is described as follows: Antiviral activity against JC polyomavirus MAD-4 infected in grivet COS7 cells assessed as reduction in DNA copy number after 7 days by PCR analysis. It counts as functional, cell-based. The following applies: MAD-4, COS-7, 168 h. Put shortly: as §2
Series [4] can be described thus: Cytotoxicity against BK polyomavirus Gardner infected-human HFF cells assessed as reduction in cell viability after 7 days by cell titer-glo assay. The note with it: for CC50: hff, 168 h; for CC50 at 168 h: HFF cells infected with BK polyomavirus Gardner. It counts as toxicity, cell-based. Put shortly: (§3)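 BK virus replication and viability measured in human foreskin fibroblasts. EC50 is the concentration giving 50% activity. CC50 is the concentration killing 50% of viable cells. Values come from two independent experiments.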

A further series concerns BK polyomavirus. The series is described as follows: Antiviral activity against BK polyomavirus Gardner infected in human HFF cells assessed as reduction in DNA copy number after 7 days by PCR analysis. The class given is functional, cell-based. The note with it: Betapolyomavirus hominis, 168 h. Put shortly: as §3
The species named for series [5] is Homo sapiens. The series is described as follows: Inhibition of human Hsp70 expressed in Escherichia coli BL21(DE3) assessed as suppression of ATPase activity at 100 uM after 60 mins by TLC based steady state ATPase assay relative to control. An outline of the steps:
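Hsp70 ATPase activity measured without cochaperone. Activity was normalized to reactions with no compound but an equal amount of DMSO. Values are the means of three independent experiments.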

Series [6] has as its target Large T antigen (Simian virus 40) (UniProt P03070). The series is described as follows: Inhibition of ATPase activity of SV40 T antigen expressed in baculovirus at 10 uM by antibody affinity chromatography relative to control. The note with it: Betapolyomavirus macacae. An outline of the steps:
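Purified T antigen ATPase activity measured with test agent at a final concentration of 10 μM. Activity was normalized to reactions with no compound but an equal amount of DMSO. Values are the means of three independent experiments.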

Series [7] concerns Homo sapiens. The series is described as follows: Inhibition of human Hsp70 expressed in Escherichia coli BL21(DE3) assessed as suppression of Hdj2-activated ATPase activity at 100 uM dosed 15 mins after Hsp70 and Hdj2 pre-incubation and measured after 60 mins by TLC based steady state ATPase assay relative to control. The class given is […]. Put shortly: (§4)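 Hsp70 ATPase activity measured with Hdj2 (Hsp40) at a 1:0.5 Hsp70:Hsp40 molar ratio. Activity was normalized to DMSO-matched reactions lacking compound. Values are the means of three independent experiments.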

Series [8] can be described thus: Specificity index, ratio of CC50 for grivet COS7 cells to EC50 for JC polyomavirus MAD-4 infected in grivet COS7 cells. Also noted: species or system COS-7.
The subject of series [9] is Homo sapiens. The series is described as follows: Activation of human Hsp70 expressed in Escherichia coli BL21(DE3) assessed as stimulation of Hdj2-activated ATPase activity at 100 uM dosed 15 mins after Hsp70 and Hdj2 pre-incubation and measured after 60 mins by TLC based steady state ATPase assay relative to control. It counts as […]. An outline of the steps:
as §4

Series [10] in a line: Partition coefficient, logP of the compound. The class given is physicochemical. The following applies: octanol/water.
A short description of series [11]: Distribution coefficient, logD of the compound. The class given is physicochemical. The following applies: octanol/water.

Sequence of Large T antigen (Simian virus 40) (P03070 whole entry): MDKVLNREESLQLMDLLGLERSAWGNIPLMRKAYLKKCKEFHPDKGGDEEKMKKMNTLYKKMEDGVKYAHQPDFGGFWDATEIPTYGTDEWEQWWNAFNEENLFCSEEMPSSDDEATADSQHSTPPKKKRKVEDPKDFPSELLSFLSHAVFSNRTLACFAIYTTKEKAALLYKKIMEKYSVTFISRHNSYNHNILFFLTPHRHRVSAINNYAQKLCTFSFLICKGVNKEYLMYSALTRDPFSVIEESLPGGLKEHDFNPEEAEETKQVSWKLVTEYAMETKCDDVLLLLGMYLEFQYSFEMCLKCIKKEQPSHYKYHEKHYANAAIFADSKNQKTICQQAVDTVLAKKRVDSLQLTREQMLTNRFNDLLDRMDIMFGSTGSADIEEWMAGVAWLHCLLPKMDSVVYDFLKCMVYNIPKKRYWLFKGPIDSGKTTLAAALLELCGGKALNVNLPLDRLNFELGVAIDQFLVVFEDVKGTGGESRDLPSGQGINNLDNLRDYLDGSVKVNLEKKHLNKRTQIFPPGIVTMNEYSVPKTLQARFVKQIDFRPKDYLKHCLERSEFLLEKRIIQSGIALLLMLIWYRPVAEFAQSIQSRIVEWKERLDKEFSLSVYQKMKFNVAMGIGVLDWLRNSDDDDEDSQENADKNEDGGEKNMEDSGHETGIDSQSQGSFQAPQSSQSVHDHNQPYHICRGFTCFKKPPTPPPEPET

As to `CC1=C(C(=O)OCc2ccccc2)C(c2ccc(-c3ccccc3C)cc2)NC(=O)N1Cc1ccc(-c2nnn[nH]2)cc1` (stereo not given), the concentration for 50% growth inhibition (GI50) (in general, the concentration giving 50% growth inhibition) at 48 h in series [1] came out at 140 µM. In addition, the concentration for 50% growth inhibition (GI50) at 24 h in series [2] stood at 73 µM. Moreover, the values for the CC50 in series [3] and in series [4] were 21 µM and 20 µM, respectively. Besides, the EC50 (usually the midpoint of the concentration-response curve) with JC polyomavirus is 4.2 µM; in the series with BK polyomavirus it was 1.7 µM.
As for `CC1=C(C(=O)OCc2ccccc2)C(c2ccc(-c3ccccc3)cc2)NC(=O)N1CCCCCc1nnn[nH]1` (stereo not given), the fold change (FC) in the series filed under Homo sapiens [5] stood at 1.2; in [6], 1.4; in the series on Homo sapiens [7], 1.3. Also, the CC50 – broadly, the concentration giving 50% cytotoxicity – in series [3] worked out at 24 µM. Also, the results for the concentration for a half-maximal effect (EC50) in the series on JC polyomavirus and in the series with BK polyomavirus were 3.5 µM and 3.9 µM, respectively. In addition, the CC50 at 168 h in series [4] is greater than 67 µM.
On to `CC1=C(C(=O)OCc2ccccc2)C(c2ccc(-c3ccccc3)cc2)NC(=S)N1CCCCCC(=O)O` (stereo not given), for which the fold change (FC) in [6] worked out at 1.5. Besides, the GI50 at 24 h in series [2] was determined as 100 µM.
On to `Nc1ccn(C[C@@H](CO)OCP(=O)(O)O)c(=O)n1.O.O` [CIDOFOVIR], for which the “Ratio CC50/EC50” value in [8] amounted to 24. The CC50 in series [3] was 49 µM. Besides, the results for the EC50 with JC polyomavirus and in the series with BK polyomavirus were 2 µM and 1.1 µM, respectively. In addition, the CC50 at 168 h in series [4] was greater than 100 µM.
As for `CC1=C(C(=O)OCc2ccccc2)C(c2ccc(-c3ccccc3)cc2)NC(=O)N1Cc1ccc(-c2nnn[nH]2)cc1` (stereo not given), in series [1], the concentration for 50% growth inhibition (GI50) at 48 h turned out to be 160 µM. For the same molecule, the fold change (FC) in [6] turned out to be 2; in the series on Homo sapiens [7], 5. Also, the GI50 at 24 h in series [2] is 96 µM.
In the case of `CC1=C(C(=O)OCc2ccccc2)C(c2ccc(-c3ccccc3C)cc2)NC(=O)N1CCCCCc1nnn[nH]1` (stereo not given), the fold change (FC) in the series filed under Homo sapiens [5] worked out at 1.4; in [6], 2.1; in the series on Homo sapiens [7], 3. Besides, in [1], the GI50 at 48 h stood at 72 µM. For the same molecule, the GI50 at 24 h in [2] is 100 µM.
Turning to `CC1=C(C(=O)OCc2ccccc2)C(c2ccc(-c3ccccc3)cc2)NC(=S)N1Cc1ccc(-c2nnn[nH]2)cc1` (stereo not given), the fold change (FC) came to 1.4 in the series listed under Homo sapiens [5], 5.5 in [6] and 4.5 in the series on Homo sapiens [7]. Also, the GI50 at 48 h in [1] amounted to 140 µM. For the same molecule, in [2], the GI50 at 24 h amounted to 87 µM.
`CC1=C(C(=O)OCc2ccccc2)C(c2ccc(-c3ccccc3)cc2)N(CCCCCC(=O)O)C(=S)N1` (stereo not given): the fold change (FC) in [6] is 1.6. Moreover, the GI50 at 24 h in [2] is 110 µM.
Take `CCCCCCN(C(=O)CCCCCN1C(=O)NC(c2ccc(-c3ccccc3)cc2)C(C(=O)OCc2ccccc2)=C1C)C(C(=O)NCCCC)c1ccc(OCC(=O)OC)c(C(=O)OC)c1` (stereo not given): the GI50 at 48 h in [1] was determined as 6 µM. The 50% growth inhibitory concentration (GI50) at 24 h in series [2] was determined as 13 µM.
As to `CC1=C(C(=O)OCc2ccccc2)C(c2ccc(-c3ccccc3C)cc2)NC(=S)N1Cc1ccc(-c2nnn[nH]2)cc1` (stereo not given), the GI50 at 48 h in series [1] stood at 160 µM. Further, the fold change (FC) in series [6] stood at 7.7; in the series on Homo sapiens [7] it was 3.7. In addition, the GI50 at 24 h in series [2] stood at 68 µM.
Take `CC1=C(C(=O)OCc2ccccc2)C(c2ccc(-c3ccccc3C)cc2)NC(=S)N1CCCCCc1nnn[nH]1` (stereo not given): the fold change (FC) was 4.7 in [6] and 2.5 in the series on Homo sapiens [7]. Further, in series [2], the GI50 at 24 h was 100 µM.
As for `CC1=C(C(=O)OCc2ccccc2)C(c2ccc(-c3ccccc3)cc2)NC(=O)N1CCCCCC(=O)O` (stereo not given), the fold change (FC) (in series [6]; with Homo sapiens [9]) was 1.5 in each case. In addition, in [2], the GI50 at 24 h amounted to 120 µM.
Take `CC1=C(C(=O)OCc2ccccc2)C(c2ccc(-c3ccccc3C)cc2)N(Cc2ccc(-c3nnn[nH]3)cc2)C(=S)N1` (stereo not given): the results for the fold change (FC) (in the series listed under Homo sapiens [5]; in [6]; in the series with Homo sapiens [7]) were 1.3, 7.5 and 4.8, respectively. Also, in series [2], the GI50 at 24 h amounted to 62 µM.
Take `CC1=C(C(=O)OCc2ccccc2)C(c2ccc(-c3ccccc3)cc2)N(Cc2ccc(-c3nnn[nH]3)cc2)C(=O)N1` (stereo not given): the fold change (FC) in the series listed under Homo sapiens [5] was 1.2; in series [6], 2.3; in the series with Homo sapiens [7], 5.
With `CC1=C(C(=O)OCc2ccccc2)C(c2ccc(-c3ccccc3)cc2)N(Cc2ccc(-c3nnn[nH]3)cc2)C(=S)N1` (stereo not given), the fold change (FC) was determined as 1.7 in the series listed under Homo sapiens [5], 4.5 in [6] and 5.3 with Homo sapiens [7]. For the same molecule, the “Ratio CC50/EC50” value in series [8] came out at 23. The GI50 at 48 h in series [1] was 110 µM. Besides, the GI50 at 24 h in series [2] came out at 72 µM. The CC50 in [3] came out at 18 µM; in series [4], 17 µM. Moreover, the results for the EC50 in the series on JC polyomavirus and with BK polyomavirus were 0.75 µM and 1.8 µM, respectively. Also, in [10], the logP – broadly, the decadic logarithm of the partition coefficient of the neutral form, usually between octanol and water – stood at 6.4. Besides, the logD (commonly lipophilicity at a set pH, counting ionised and neutral species) in series [11] is 4.8.
`CC1=C(C(=O)OCc2ccccc2)C(c2ccc(-c3ccccc3)cc2)NC(=S)N1CCCCCc1nnn[nH]1` (stereo not given): the fold change (FC) stood at 2.1 in series [6] and 1.7 in the series on Homo sapiens [7]. Further, in series [2], the GI50 at 24 h came to 110 µM.
